Source: ChEMBL document CHEMBL4622832, “Synthesis, biological evaluation and molecular modeling study of 2-amino-3,5-disubstituted-pyrazines as Aurora kinases inhibitors” (Bioorg Med Chem, 2020)
The source made the active and inactive calls. The calls are words filed in the database; no cut-off is given here.

Tests used:
LoVo = assay: Antiproliferative activity against human LoVo cells assessed as cell growth inhibition after 72 hrs by MTT assay; format: functional, cell-based
Summary of the method: (§1)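 Cells seeded at 5 × 10^3 cells/well in medium with 10% FBS for 24 h at 37 °C, 5% CO2. Compounds diluted in culture medium to various concentrations, 72 h exposure. MTT (5 mg/mL stock in serum-free medium) for 4 h, formazan dissolved in DMSO, absorbance at 490 nm. IC50 from log plot of percent of control versus concentration; triplicate.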

HepG2 = assay: Antiproliferative activity against human HepG2 cells assessed as cell growth inhibition after 72 hrs by MTT assay; format: functional, cell-based; conditions: HepG2, 72 h; summary of the method: as §1
U-87 MG = assay: Antiproliferative activity against human U87 cells assessed as cell growth inhibition after 72 hrs by MTT assay; format: functional, cell-based, U-87MG ATCC; summary of the method: as §1
HeLa [1] = assay: Antiproliferative activity against human HeLa cells assessed as cell growth inhibition after 72 hrs by MTT assay; format: functional, cell-based; summary of the method: as §1
Aurora kinase B [2] = molecular target: T1, Aurora kinase B (Homo sapiens, UniProt Q96GD4); assay: Inhibition of Aurora kinase B (unknown origin) incubated for 30 mins by Kinase Glo luminescent assay
Aurora kinase A = molecular target: T2, Aurora kinase A (Homo sapiens, UniProt O14965); assay: Inhibition of Aurora kinase A (unknown origin) incubated for 30 mins by Kinase Glo luminescent assay
T2 sequence (O14965 whole entry): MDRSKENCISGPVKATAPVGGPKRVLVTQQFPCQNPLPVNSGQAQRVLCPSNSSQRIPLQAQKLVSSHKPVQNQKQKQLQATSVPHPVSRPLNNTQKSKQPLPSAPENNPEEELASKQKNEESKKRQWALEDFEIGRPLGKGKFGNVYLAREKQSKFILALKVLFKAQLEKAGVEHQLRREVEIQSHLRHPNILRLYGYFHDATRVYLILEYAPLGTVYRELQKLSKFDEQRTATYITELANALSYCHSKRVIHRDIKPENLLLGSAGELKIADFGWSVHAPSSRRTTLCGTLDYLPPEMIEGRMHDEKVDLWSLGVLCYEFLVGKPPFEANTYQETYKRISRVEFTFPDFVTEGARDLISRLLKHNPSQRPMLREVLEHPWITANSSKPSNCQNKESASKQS

HeLa [3] = assay: Induction of cell cycle arrest in human HeLa cells assessed as accumulation in G2/M phase at 10 uM after 24 hrs by propidium iodide staining-based flow cytometric analysis (reference value: 10.5%); format: functional
Aurora kinase B [4] = molecular target: T1, Aurora kinase B; assay: Inhibition of Aurora kinase B in human HeLa cells assessed as reduction in phosphorylation at Thr232 residue incubated for 24 hrs by western blot analysis; format: cell-based
Summary of the method: (§2)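 HeLa cells treated 24 h at 0, 1, 5 or 10 µM. Lysates quantified by BCA; 20–30 µg protein run on 12% SDS-PAGE, transferred to PVDF. Blocked 2 h in 5% milk/TBST. Primary antibodies (1:500–1:1000) overnight at 4 °C against p-Aurora A Thr288, p-Aurora B Thr232, total Aurora A/B, cyclin B1 and cdc2. Secondary at 1:5000–1:10,000; β-actin loading control.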

HeLa [5] = assay: Induction of cell cycle arrest in human HeLa cells assessed as decrease in cdc2 expression level at 1 to 10 uM incubated for 24 hrs by Western blot analysis; format: functional, cell-based; summary of the method: as §2
HeLa [6] = assay: Induction of cell cycle arrest in human HeLa cells assessed as accumulation in G2/M phase at 5 uM after 24 hrs by propidium iodide staining-based flow cytometric analysis (reference value: 10.5%); format: functional
HeLa [7] = assay: Induction of cell cycle arrest in human HeLa cells assessed as accumulation in G2/M phase at 1 uM after 24 hrs by propidium iodide staining-based flow cytometric analysis (reference value: 10.5%); format: functional
[8] = molecular target: T3, Aurora kinase A (Homo sapiens) (UniProt O14965); assay: Inhibition of Aurora kinase A in human HeLa cells assessed as reduction in phosphorylation at Thr288 residue incubated for 24 hrs by western blot analysis; format: cell-based; summary of the method: as §2
T3 sequence (whole entry): T2 sequence (O14965 whole entry)

HeLa [9] = assay: Induction of cell cycle arrest in human HeLa cells assessed as accumulation in G2/M phase after 24 hrs by propidium iodide staining-based flow cytometric analysis; format: functional
HeLa [10] = assay: Induction of cell cycle arrest in human HeLa cells assessed as decrease in cyclin B1 expression level at 1 to 10 uM incubated for 24 hrs by Western blot analysis; format: functional, cell-based; summary of the method: as §2
Aurora kinase B [11] = molecular target: T1, Aurora kinase B; assay: Inhibition of Aurora B in human B-NHL cells assessed as inhibition of histone H3 phosphorylation on Ser10 by immunoblotting analysis; format: cell-based

T1 sequence (Q96GD4 whole entry): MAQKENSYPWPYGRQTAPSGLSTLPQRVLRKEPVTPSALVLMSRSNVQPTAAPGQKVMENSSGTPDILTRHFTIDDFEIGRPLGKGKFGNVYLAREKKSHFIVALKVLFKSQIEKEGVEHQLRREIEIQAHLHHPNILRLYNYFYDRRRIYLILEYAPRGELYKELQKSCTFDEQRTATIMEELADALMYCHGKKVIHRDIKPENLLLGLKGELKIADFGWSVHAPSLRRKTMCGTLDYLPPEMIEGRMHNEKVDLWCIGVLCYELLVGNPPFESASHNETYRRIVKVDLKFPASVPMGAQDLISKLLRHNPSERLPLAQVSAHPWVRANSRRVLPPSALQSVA

| SMILES | IC50 (LoVo) [µM] | IC50 (HepG2) [µM] | IC50 (U-87 MG) [µM] | IC50 (HeLa [1]) [µM] | IC50 (Aurora kinase B [2]) [µM] | IC50 (Aurora kinase A) [µM] | other results |
| --- | --- | --- | --- | --- | --- | --- | --- |
| Cn1cc(-c2cnc(N)c(Oc3ccc(C(=O)Nc4ncccc4Cl)cc3)n2)cn1 | 16.5 | 21.7 | 37.6 | 36.1 | – | – | – |
| Cc1noc(C)c1-c1cnc(N)c(Oc2ccc(C(=O)N3CCOCC3)cc2)n1 | 10.2 | 15.4 | 27.2 | 14.1 | 0.36 | 0.172 | – |
| Cc1cc(Nc2cc(N3CCN(C)CC3)nc(Sc3ccc(NC(=O)C4CC4)cc3)n2)n[nH]1 [TOZASERTIB] | 13.6 | 12.8 | 14.5 | 9.5 | – | – | Activity (HeLa [3]): 36% |
| Cc1noc(C)c1-c1cnc(N)c(Oc2ccc(C(=O)NC3CCCCC3)cc2)n1 | 21.6 | 5.42 | 40.4 | 26.1 | 0.32 | 0.23 | – |
| Cn1cc(-c2cnc(N)c(Oc3ccc(C(=O)Nc4ccccc4)cc3)n2)cn1 | 9.21 | 11.6 | 17.7 | 12.3 | 0.164 | 0.22 | – |
| Cn1cc(-c2cnc(N)c(Oc3ccc(C(=O)Nc4ccc(Cl)cn4)cc3)n2)cn1 | 6.16 | 24.2 | 22.2 | 21.5 | – | – | – |
| Cc1noc(C)c1-c1cnc(N)c(Oc2ccc(C(=O)Nc3cccc(Cl)n3)cc2)n1 | 39.3 | 35.7 | 64.1 | 25.5 | – | – | – |
| Cc1noc(C)c1-c1cnc(N)c(Oc2ccc(C(=O)NC3CCCC3)cc2)n1 | 25.2 | 12.8 | 57.6 | 9.97 | – | – | – |
| Cn1cc(-c2cnc(N)c(Oc3ccc(C(=O)Nc4cccc(Cl)n4)cc3)n2)cn1 | 48.6 | 44.2 | 54.8 | 38.2 | – | – | – |
| CCCNC(=O)c1ccc(Oc2nc(-c3c(C)noc3C)cnc2N)cc1 | 17.5 | 6.88 | 47.8 | 32.1 | – | – | – |
| Cn1cc(-c2cnc(N)c(Oc3ccc(C(=O)Nc4cc(Cl)ccn4)cc3)n2)cn1 | 26.6 | > 100 | 47.9 | 40.8 | – | – | – |
| Cc1noc(C)c1-c1cnc(N)c(NCc2ccc(C(=O)Nc3ccc(Cl)cc3)cc2)n1 | > 100 | > 100 | > 100 | > 100 | – | – | – |
| Cn1cc(-c2cnc(N)c(Sc3ccc(C(=O)Nc4ccc(Cl)cc4)cc3)n2)cn1 | > 100 | > 100 | > 100 | 42.7 | – | – | – |
| Cc1noc(C)c1-c1cnc(N)c(Oc2ccc(C(=O)Nc3ccccc3)cc2)n1 | 5.74 | 11.8 | 26.6 | 10.5 | 0.538 | 0.22 | – |
| Cc1noc(C)c1-c1cnc(N)c(Oc2ccc(C(=O)Nc3ncccc3Cl)cc2)n1 | 14.8 | 27.2 | 45.6 | 31.9 | – | – | – |
| Cn1cc(-c2cnc(N)c(NCc3ccc(C(=O)Nc4ccc(Cl)cc4)cc3)n2)cn1 | 43.6 | 20.1 | > 100 | 42.1 | – | – | – |
| Cc1noc(C)c1-c1cnc(N)c(Oc2ccc(C(=O)NC3CC3)cc2)n1 | > 100 | 43.2 | 43.3 | 17.8 | – | – | – |
| Cc1noc(C)c1-c1cnc(N)c(Oc2ccc(C(=O)Nc3cccc(Cl)c3)cc2)n1 | 1.64 | 7.3 | 11.5 | 1.34 | 0.152 | 0.09 | inhibition (Aurora kinase B [4]): Dose-dependent effect; Activity (HeLa [3]): 34.9%; Activity (HeLa [5]): Active; Activity (HeLa [6]): 30.1%; Activity (HeLa [7]): 21%; inhibition [8]: Dose-dependent effect; Activity (HeLa [9]): Dose-dependent effect; Activity (HeLa [10]): Active |
| Cc1noc(C)c1-c1cnc(N)c(Oc2ccc(C(=O)Nc3ccccc3Cl)cc2)n1 | > 100 | > 100 | 60.5 | 81.3 | – | – | – |
| Cc1noc(C)c1-c1cnc(N)c(Oc2ccc(C(=O)Nc3cc(Cl)ccn3)cc2)n1 | > 100 | > 100 | 70.8 | 37.9 | – | – | – |
| O=C(Nc1c[nH]nc1-c1nc2ccc(CN3CCOCC3)cc2[nH]1)NC1CC1 [AT-9283] | – | – | – | – | – | – | IC50 (Aurora kinase B [11]): 0.03 µM |
| Cn1cc(-c2cnc(N)c(Oc3ccc(C(=O)Nc4ccc(Cl)cc4)cc3)n2)cn1 | 3.08 | 11.9 | 35.8 | 3.44 | 0.175 | 0.19 | – |
| Cc1noc(C)c1-c1cnc(N)c(Oc2ccc(C(=O)Nc3ccc(Cl)cn3)cc2)n1 | 9.18 | 35.6 | 45.6 | 19.2 | – | – | – |
| Cn1cc(-c2cnc(N)c(Oc3ccc(C(=O)Nc4ccccc4Cl)cc3)n2)cn1 | 41.4 | 66.9 | 44.8 | 73 | – | – | – |
| Cc1noc(C)c1-c1cnc(N)c(Oc2ccc(C(=O)Nc3ccc(Cl)cc3)cc2)n1 | 1.92 | 14.4 | 15.5 | 2.23 | 0.26 | 0.458 | – |
| Cn1cc(-c2cnc(N)c(Oc3ccc(C(=O)Nc4cccc(Cl)c4)cc3)n2)cn1 | 24.5 | 21.2 | 21.7 | 4.46 | 0.272 | 0.658 | – |
| Cc1noc(C)c1-c1cnc(N)c(Oc2ccc(C(=O)N3CCN(C)CC3)cc2)n1 | 7.69 | 17.6 | 21.5 | 8.03 | 0.189 | 0.143 | – |
| Cc1noc(C)c1-c1cnc(N)c(Sc2ccc(C(=O)Nc3ccc(Cl)cc3)cc2)n1 | 49.2 | 45.2 | > 100 | 38.4 | – | – | – |
